Experimental data reported in ChEMBL document CHEMBL3593186, “Synthesis, β-hematin inhibition studies and antimalarial evaluation of dehydroxy isotebuquine derivatives against Plasmodium berghei” (Bioorg Med Chem, 2015).

Experiments:
[1] = Inhibition of haemozoin formation using hemin chloride assessed as beta-hematin formation at 5 to 100 uM after 48 hrs; format: physicochemical
Procedure, shortened: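 Hemin chloride (4 mM in DMSO) was mixed with compound in DMSO at 100–5 µM, in triplicate. Water or DMSO served as controls. β-Hematin formation was started with 0.2 M acetate buffer, pH 4.4, and run for 48 h at 37 °C. The pellet was washed with DMSO, dissolved in 0.2 N NaOH, diluted 1:2 in 0.1 N NaOH and read at 405 nm, giving % inhibition of haemozoin formation.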

Plasmodium berghei [2] = assay: Antimalarial activity against chloroquine susceptible Plasmodium berghei ANKA infected in Balb-C mouse assessed as host survival days at 20 mg/kg, ip qd for 4 days (reference value: 6.80 +/- 0.70 days); format: functional
Plasmodium berghei [3] = assay: Antimalarial activity against chloroquine susceptible Plasmodium berghei ANKA infected in Balb-C mouse assessed as reduction of parasitemia at 20 mg/kg, ip qd for 4 days by Giemsa staining (reference value: 65.20 +/- 2.58%); format: functional; design: scale not given: the % may be the effect or the level left
Mus musculus = assay: Toxicity in chloroquine susceptible Plasmodium berghei ANKA infected Balb-C mouse at 20 mg/kg, ip qd for 4 days; format: organism-based; conditions: in vivo, 96 h
Plasmodium berghei [4] = assay: Antimalarial activity against chloroquine susceptible Plasmodium berghei ANKA infected in Balb-C mouse assessed as reduction of parasitemia at 25 mg/kg, ip qd for 4 days by Giemsa staining (reference value: 65.20 +/- 2.58%); format: functional
Plasmodium berghei [5] = assay: Antimalarial activity against chloroquine susceptible Plasmodium berghei ANKA infected in Balb-C mouse assessed as host survival days at 25 mg/kg, ip qd for 4 days (reference value: 6.80 +/- 0.70 days); format: functional

Structure (SMILES)	inhibition (INH) [1] [%]	Survival (Plasmodium berghei [2]) [days]	Activity (Plasmodium berghei [3]) [%]	Activity (Mus musculus)	Parasitemia (Plasmodium berghei [4]) [%]	Survival (Plasmodium berghei [5]) [days]
CCN(CC)Cc1ccc(Nc2ccnc3cc(Cl)ccc23)cc1-c1ccccc1.Cl	98.45	25.2	3.2	–	–	–
Cl.Clc1ccc2c(Nc3ccc(CN4CCCCC4)c(-c4ccccc4)c3)ccnc2c1	97.08	28.4	1.8	Non-toxic	–	–
Cl.Clc1ccc2c(Nc3ccc(CN4CCOCC4)c(-c4ccccc4)c3)ccnc2c1	98.04	23.2	6.5	–	–	–
Cl.Clc1ccc2c(Nc3ccc(CN4CCCC4)c(-c4ccccc4)c3)ccnc2c1	98.49	28.6	2.1	Non-toxic	–	–
CN1CCN(Cc2ccc(Nc3ccnc4cc(Cl)ccc34)cc2-c2ccc(Cl)cc2)CC1.Cl	1.61	–	–	–	–	–
Cl.Clc1ccc(-c2cc(Nc3ccnc4cc(Cl)ccc34)ccc2CN2CCCCC2)cc1	97.21	26	7.3	–	–	–
Cl.Clc1ccc(-c2cc(Nc3ccnc4cc(Cl)ccc34)ccc2CN2CCOCC2)cc1	2.03	–	–	–	–	–
Cl.Clc1ccc(-c2cc(Nc3ccnc4cc(Cl)ccc34)ccc2CN2CCCC2)cc1	97.25	27.3	2	Non-toxic	–	–
CCN(CC)CCCC(C)Nc1ccnc2cc(Cl)ccc12 (stereo unspecified) [CHLOROQUINE]	98.57	–	–	–	0.6	29.4
